A selection: hits, their analogues and other compounds. The true share with any hit is near 2.9%.
CHO-K1 Ca PAM: nonselective calcium activators in parental CHO-K1 cells, primary screen, counter-screen for M1 PAM project, cell-based, Fluo-8 calcium fluorescence, full deck, 1536-well; ATP EC20; 0% at ATP EC20, 100% at ATP max; activation, % at 3 µM; hit rate 0.02% among 360,000;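 active = activation above the run cutoff, the mean activation of all test compounds plus 3 SD, cut at about 40% in these data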;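 note: peak over basal fluorescence ratio in a 140 s read after ATP addition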
OX1R antag-1: OX1R (HCRTR1) antagonists, primary screen, fluorescence, CHO/OX1R cells, Fluo-8 calcium, orexin A. Orexin/Hypocretin receptor type 1 (Homo sapiens), O43613. Fluo-8 calcium fluorescence. inhibition, % at 5 µM. hit rate 0.43% among 330,000;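 active = inhibition above its plate's threshold, mean inhibition of all tested compounds on the plate plus 3 SD, cut at about 37% in these data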
Target sequence (O43613 whole entry, looked up): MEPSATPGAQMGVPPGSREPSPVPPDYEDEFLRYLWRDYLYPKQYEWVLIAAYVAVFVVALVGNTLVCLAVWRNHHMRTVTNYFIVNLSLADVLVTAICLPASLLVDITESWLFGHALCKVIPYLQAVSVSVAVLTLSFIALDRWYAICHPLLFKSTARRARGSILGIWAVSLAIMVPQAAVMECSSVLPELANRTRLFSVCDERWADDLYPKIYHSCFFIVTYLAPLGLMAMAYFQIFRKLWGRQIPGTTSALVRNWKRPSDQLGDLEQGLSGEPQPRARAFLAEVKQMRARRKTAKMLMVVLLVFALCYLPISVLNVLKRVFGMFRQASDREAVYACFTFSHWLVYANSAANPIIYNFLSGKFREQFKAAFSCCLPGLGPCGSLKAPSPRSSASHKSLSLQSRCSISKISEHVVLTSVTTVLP
CHO-K1 Ca antag: M1 antagonist counterscreen hit in parental CHO-K1 cells; ATP-induced calcium, Fluo-8 fluorescence; hit rate 0.6% among 360,000; inhibition, % at 3 µM;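 active = inhibition above a per-plate cutoff, the plate's mean sample inhibition plus 3 SD, cut at about 24% in these data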
CHO parental Ca: ATP-evoked calcium signal inhibitors, parental CHO, primary screen, counter-screen for OX1R antagonist project, cell-based, fluorescence, Fluo-8 calcium dye; hit rate 0.63% among 330,000; AID 463079, 2010; inhibition, % at 5.6 µM; parental CHO-K1, ATP-induced calcium, Fluo-8 fluorescence;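 active = inhibition above that plate's mean sample inhibition plus 3 SD, cut at about 26% in these data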
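Test system: parental CHO cells; detection: calcium-sensitive Fluo-8 fluorescence; evaluation: percent inhibition of calcium signal; also added: ATP as calcium-mobilizing challenge; repeats: one well per compound; control set: ATP-challenged DMSO wells low, unchallenged DMSO wells high; compound: single nominal dose of 5.6 µM per compound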
M1 ag parental: counter-screen for M1 agonists: effect in parental CHO-K1 cells; activation, % at 3 µM; hit rate 0.48% among 360,000; AID 602248, 2012; Fluo-8 calcium fluorescence; scaled to maximal ATP response, vehicle zero; in the data active = activation above about 15%;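 note: untransfected CHO-K1 host cells lacking M1 receptor as counterscreen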
OX1R antag-2: antagonists of human orexin 1 receptor (OX1R) | AID 485270, 2010 | inhibition, % at 6.6 µM | hit rate 1.8% among 330,000 | OX1R-expressing cells, FRET antagonist read-out | Orexin/Hypocretin receptor type 1 (Homo sapiens), O43613; in the data active = inhibition mostly above about 38%, no sharp cut-off; inactive = mostly below about 40%
Of the large screens only hits and unclear results are named; the others gave an inactive call.

Cc1ccc(N2C(=O)c3cccc(Oc4ccc(Cl)cc4)c3C2=O)c(C)c1	none
COc1ccc(NC(=O)N2CCN(c3cccc(C(F)(F)F)c3)CC2)cc1	none
COc1ccc(-n2sc3ccc(F)cc3c2=O)cc1	CHO parental Ca 65
N=c1c(S(=O)(=O)c2ccc(Cl)cc2)cc2c(=O)n3ccccc3nc2n1CCN1CCOCC1	none
Cc1cc2c(cc1C)NC(CC(=O)NCc1ccccc1)C(=O)N2 (centres undefined)	OX1R antag-2 35.5
Cc1[nH]cnc1C(=O)N/N=C/c1ccc([N+](=O)[O-])s1	OX1R antag-2 71.2
CSc1nc(N)n2nccc2n1	none (no result: OX1R antag-1, CHO parental Ca, OX1R antag-2)
O=S(=O)(c1cccs1)N1CCCc2ccccc21	CHO parental Ca 56.3
COc1ccc(C(C)=O)cc1COC(=O)CNC(=O)c1ccc(Cl)cc1	CHO-K1 Ca antag 29
O=[N+]([O-])c1ccccc1Nc1nc(-c2cccnc2)cs1	OX1R antag-2 60.4
O=C(Cn1c(=O)oc2cc(S(=O)(=O)N3CCCC3)ccc21)NC1CCCc2ccccc21 (centres undefined)	CHO parental Ca 27.6
N=c1c(C(=O)NCCN2CCOCC2)cc2c(=O)n3ccccc3nc2n1Cc1ccc(F)cc1	OX1R antag-2 60
CCc1n[nH]c(=S)n1/N=C/c1cc(OC)cc([N+](=O)[O-])c1O	none
N#Cc1ccc(OS(=O)(=O)c2ccc(-c3ccon3)s2)cc1	CHO parental Ca 34.1
O=[N+]([O-])c1cc(Cl)cc(/C=N\Nc2ccccn2)c1O	none
Cc1ccc(NC(=O)CCN2C(=O)NC3(CCCC3)C2=O)c(C)c1	none
O=C(c1ccc([N+](=O)[O-])cc1[N+](=O)[O-])N1CCc2ccccc21	none
Cc1ccc(O)c(NC(=O)c2ccc3c(c2)C(=O)N(Cc2cccnc2)C3=O)c1	CHO-K1 Ca antag 33
Cc1ccc(NS(=O)(=O)c2cccc(C(=O)N3CCN(C(=O)c4ccco4)CC3)c2)cc1	none
Cc1cc(C)c2c(=O)[nH]c(SCC(=O)N3CCOCC3)nc2n1	M1 ag parental 17
CCN1CCN(c2ccc(S(=O)(=O)N3CCCCC3)cc2NC(=O)Cc2ccccc2)CC1	none
CCC(C)(C)NC(=O)C(c1cccnc1)N(C(=O)c1csnn1)c1ccccc1 (centres undefined)	none
COc1ccc(Cl)cc1NC(=O)CN(C)C(=O)c1sccc1-c1ccccc1	OX1R antag-2 39
COc1cccc(-c2nn3c(-c4cccc(C)c4)nnc3s2)c1	OX1R antag-2 57
O=C(COC(=O)[C@@H]1CCCN1C(=O)c1cccs1)Nc1ccc(F)cc1[N+](=O)[O-]	OX1R antag-2 64
CCn1c(=S)sc2c(=O)n(CC(=O)Nc3cccc(OC)c3)c(C)nc21	none
CN(C)CCn1c(N)nc2ccccc21	none
Cc1ccccc1NC(=O)C1CCCN(c2nnc(N3CCCC3=O)s2)C1 (centres undefined)	CHO-K1 Ca antag 26
Cc1c(C(=O)O)cccc1-c1ccc(/C=C2/NC(=O)N(c3ccccc3)C2=O)o1	none
CCn1c(Cc2ccc(OC)cc2)nnc1SCC(=O)N1CCN(c2ccccc2)CC1	OX1R antag-2 47.3
O=C(CCc1nc(-c2ccc(Cl)cc2)no1)NC1CCCCC1	M1 ag parental 17
CSc1cccc(NC(=O)c2cccc3cccnc23)c1	none
CCCCN(C)C(=O)c1ccc(Nc2nc(C(N)COCc3ccccc3)cs2)nc1 (centres undefined)	none (no result: OX1R antag-1, CHO parental Ca, OX1R antag-2)
O=C(Nc1nnc(SCCC2OCCO2)s1)C1CC(=O)N(c2ccc(F)cc2)C1 (centres undefined)	none
Cc1ccc(NC(=O)c2ccc(NCCCN3CCC(C)CC3)c([N+](=O)[O-])c2)c(C)c1	none
